In the library only some 4% were active in any assay of this set; here they are far more common.
FAS TE block: blocks the thioesterase domain of human fatty acid synthase; P49327; recombinant FAS-TE, OMFH fluorogenic substrate, fluorescence endpoint; inhibition, % at 15 µM; 360,000 compounds, 0.67% hits; AID 602261;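 active = compounds whose normalised, plate-corrected inhibition of enzyme fluorescence in the single-dose primary screen is 50% or more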
SENP1 inh: inhibitors of human SENP1 SUMO protease catalytic domain; Q9P0U3; recombinant SENP1 catalytic domain, CyPet-SUMO1-YPet FRET cleavage; inhibition, % at 10 µM; 360,000 compounds, 0.21% hits;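 active = inhibition at least 30% at 10 µM, raw YFP signal under a set limit, fluorescence ratio 0.5 to 1.5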
Target sequence (Q9P0U3 419-644 limits assumed): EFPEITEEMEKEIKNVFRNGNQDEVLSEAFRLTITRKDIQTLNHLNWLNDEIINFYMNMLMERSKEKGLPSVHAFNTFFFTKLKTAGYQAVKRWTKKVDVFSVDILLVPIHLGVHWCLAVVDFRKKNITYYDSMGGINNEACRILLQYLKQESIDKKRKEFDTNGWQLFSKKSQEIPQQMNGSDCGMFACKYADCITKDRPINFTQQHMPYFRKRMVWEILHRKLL
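Test system: hSENP1 catalytic domain, recombinant; Amount: 20 pM final SENP1 enzyme; Medium: Tris pH 8 buffer plus EDTA, NaCl, BME, BSA, NP40, catalase; Schedule: 50 min enzyme reaction, room temperature, light-protected; Technique: FRET fluorescence in CFP and YFP emission channels; Controls: no-enzyme wells low, DMSO-plus-enzyme wells high control.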
H9c2 protect: myocardial damage modulation in H9c2 cells; H9c2 cardiomyocytes, H2O2 injury protection, ATPLite, 2 h; protection from H2O2 cell death, % at 20 µM; 360,000 compounds, 0.63% hits; AID 588492;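 active = compounds giving at least 50% protection of heart cells from peroxide-induced death in the single-dose screen, raw or plate-pattern-corrected value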
hiPSC survival: increases survival of single human iPS cells. AID 602274. 360,000 compounds, 0.044% hits. survival enhancement, % at 20 µM. hiPSC single-cell survival, ATPlite luminescence; 100% = ROCK inhibitor wells, 0% = DMSO; in the data active = survival enhancement above about 18%;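 also: cells exposed to compounds for 16 hours before the ATP read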
Arr AP2 block: inhibitors of human beta-arrestin and AP2 interaction; 340,000 compounds, 0.31% hits; AID 504490; FITC-arrestin peptide / GST-AP2 beads, flow cytometry; AP2 beta2 appendage carries R879A mutation; inhibition, % at 10 µM;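 active = inhibition above a set limit, near 3 SD of compounds lacking own fluorescence, cut at about 54% in these data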
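Assay system: GST-AP2 R879A bound to glutathione beads, E. coli-expressed; Medium: PBS with 0.05% Tween 20 and 0.1% BSA; Also added: fluorescein-tagged arrestin peptide at 50 nM final; Timing: 12 min plus 1 h, RT; Measured by: flow cytometry, FL1 (488/535 nm); Evaluation: percent drop in bead-associated FITC signal.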
GRIN3A LBD mod: modulates the human NR3A ligand-binding domain; NR3A LBD differential scanning fluorimetry, Tm shift; 0% = protein alone, 100% = glycine-bound protein; Tm shift relative to glycine control, % at 25 µM; 340,000 compounds, 2.5% hits; AID 1259313;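 active = melting temperature shift of at least 10% of the positive control shift, at one fixed dose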
Hits are given with their value; i = inactive; nt = no result shown.

SMILES	FAS TE block	SENP1 inh	H9c2 protect	hiPSC survival	Arr AP2 block	GRIN3A LBD mod
O=C(CSc1nc(-c2ccccc2)nc2ccccc12)Nc1cccc(C(=O)O)c1	i	i	i	i	i	i
CSc1ncnc2[nH]ccc12	i	i	i	i	i	i
Cc1cc2c3c(c1)C(C)(c1ccccc1)CC(C)(C)N3C(=O)C21C(C#N)=C(N)OC2=C1C(=O)CC(C)(C)C2 (stereo not drawn)	i	i	i	i	i	i
Cc1c(-n2c(O)c(C3=c4ccccc4=NC3=O)sc2=S)c(=O)n(-c2ccccc2)n1C	i	i	i	i	i	i
CCC(C)[C@H](N)C(=O)N[C@H]1CCC2C3CC=C4C[C@@H](O)CC[C@]4(C)C3CC[C@@]21C (stereo partly drawn)	i	i	i	i	nt	nt
Cc1cc(C)c(N2C(=O)C3C4CC(=O)C(c5ccccc54)C3C2=O)c(C)c1 (stereo not drawn)	i	i	i	i	i	i
COc1cccc(NC(=S)NN2CCN(C)CC2)c1	i	i	i	i	i	12.2
COc1cccc(/C=N/NC(=O)CCCC(=O)Nc2ccc(Br)cc2)c1	i	i	i	i	i	20
COc1ccccc1-c1cc(C(F)(F)F)n2ncc(C(=O)N3CCc4ccccc4C3)c2n1	i	i	i	i	i	i
NS(=O)(=O)c1ccc(N2N=C(c3ccccc3)CC2c2cccc(F)c2)cc1 (stereo not drawn)	i	i	i	i	i	i
O=C(NCc1ccccc1F)c1ccc(S(=O)(=O)Nc2cccc(C(F)(F)F)c2)cc1	i	i	i	i	i	27
O=C(N=Nc1c(O)[nH]c2ccc(Br)cc12)c1cc(-c2cccc3ccccc23)n[nH]1	i	i	i	i	i	16
COc1ccc(C2CC(c3ccccc3)=NN2c2ccc(Cl)c(C(=O)O)c2)cc1 (stereo not drawn)	i	i	i	i	i	12.8
Fc1ccc(-c2csc(Nc3ccccn3)n2)c(F)c1	i	i	i	i	i	32
O=C(N/N=C/c1ccccn1)c1[nH]c2ccc([N+](=O)[O-])cc2c1-c1ccccc1	i	i	84	i	i	i
O=C(NCc1ccc(F)cc1)c1ccc(S(=O)(=O)Nc2cccc(C(F)(F)F)c2)cc1	i	i	i	i	i	29
Cc1cc(NC(=O)Nc2ccc3c(ccn3C)c2)sn1	i	i	i	i	i	17
COc1c(C)cc(C(O)c2ncc(-c3ccccc3)[nH]2)cc1C (stereo not drawn)	i	i	i	i	nt	nt
O=C1C(c2ccccc2)=[N+]([O-])c2ccccc21	i	i	i	i	i	i
O=C(Nc1c(-c2ccc(Cl)cc2)[nH][nH]c1=O)c1ccc(Br)cc1	i	i	i	i	nt	nt
Cn1nccc1C(=O)NC1CCCc2c1cnn2-c1ccc(C(C)(C)C)cc1 (stereo not drawn)	i	i	i	i	i	16
Cn1c(=O)cc(OCC(=O)NCCCN2CCN(c3cccc(Cl)c3)CC2)c2ccccc21	i	i	64	i	i	i
CCCS(=O)(=O)NC(=O)C1(C)CCCN(C(=O)c2cc3ccccc3s2)C1 (stereo not drawn)	i	i	i	i	nt	nt
Clc1ccc(-c2nc3c4ccccc4ccn3c2Cc2ccsc2)cc1	i	i	nt	i	nt	nt
O=C(O)c1ccccc1C(=O)Nc1ccc(S(=O)(=O)Nc2ccc(F)cc2)cc1	i	i	i	i	i	10
SMILES	FAS TE block	SENP1 inh	H9c2 protect	hiPSC survival	Arr AP2 block	GRIN3A LBD mod
Cc1cccnc1C(NC(=O)C1CCN(Cc2cn(C)c3ccccc23)CC1)c1ccc(Cl)cc1 (stereo not drawn)	i	i	i	i	nt	nt
COc1cccc(CNC(=O)[C@@H]2CCCN2C(=O)[C@H]2CCCCN2C(=O)c2c(F)cccc2F)c1	i	i	nt	i	nt	nt
O=c1[nH]cc(N=Cc2cc(Cl)cc(Cl)c2O)c(=O)[nH]1	i	i	49	i	i	i
COc1ccccc1CN(Cc1nc2ccccc2c(=O)[nH]1)S(=O)(=O)c1ccc2ccccc2c1	i	i	58	i	i	i
CCCn1nc(C(=O)Nc2nnc(C3CC3)s2)c2ccccc2c1=O	i	i	i	i	i	i
CCC(C(=O)NC(C)(C)C)N(Cc1ccc(OC)cc1)C(=O)c1snc(C(N)=O)c1N (stereo not drawn)	i	i	i	i	nt	nt
C=CCc1ccccc1OCC(=O)OCCNC(=O)c1cccnc1	i	i	i	i	i	20.1
COc1cccc(N/C(SCc2ccccc2Cl)=C(/C#N)C(=O)NCc2cccs2)c1	i	i	i	i	i	13
COc1ccc(CCCC(=O)N/N=C/c2cccc(OC)c2O)cc1C	i	i	53	i	i	i
COC(=O)c1ccc(NC(=O)Nc2ccc(F)cc2)cc1	i	i	i	i	i	18
O=C(OCc1ccccc1)N1CCC2CC1c1ccc(N3CCN(Cc4ccc5c(c4)OCO5)CC3)cc12 (stereo not drawn)	i	i	i	i	nt	nt
O=C(/C=C/Nc1ccc(F)c(Cl)c1)c1ccco1	i	i	i	i	i	i
NC(=S)N/N=C/c1c[nH]c2ccccc12	i	i	i	i	i	i
CC(=O)Nc1nc(S(=O)(=O)c2ccc(C)cc2)c(Cl)s1	i	i	i	i	i	i
COc1ccc(-c2ccc3[nH]c4c(c3c2)CCN2C(=O)[C@@H]([C@H](C)O)[C@@H](N(C)C(=O)Nc3ccc(F)cc3)C[C@@H]42)cc1	i	i	i	i	nt	nt
COc1ccc(C2CC(c3cccc(Cl)c3)=NN2c2ccc(S(N)(=O)=O)cc2)cc1 (stereo not drawn)	i	i	i	i	i	28.4
Cn1c(NCc2ccccc2F)nc2cc(-c3cccc(C(F)(F)F)c3)sc2c1=O	i	i	i	i	nt	nt
C[C@H](CO)N1C[C@H](C)[C@H](CN(C)Cc2ccccc2)Oc2ccc(NC(=O)Nc3ccc(F)cc3)cc2C1=O	i	i	i	i	i	i
CC1(C(=O)NCCC#N)CCN1C(=O)c1ccccc1CCc1ccccc1 (stereo not drawn)	i	i	i	i	nt	nt
O=C(c1cc(C(=O)NCCc2ccccc2)c(=O)n(CCc2ccccc2)c1)c1cc(Cl)ccc1O	i	i	i	i	i	13
CC(C)CSC1=NSC2=NC(=O)/C(=C\c3cccs3)C(=N)N12	i	i	i	i	i	11
Cc1ccc(CSc2ccc(S(=O)(=O)N3CCCC3)cn2)cc1	i	i	i	i	i	i
Cc1cc(C(=O)COC(=O)c2ccc(NC(=O)CC#N)cc2)c(C)n1-c1ccc(OC(F)F)cc1	i	i	i	i	i	16.8
O=C1NC(=O)c2cc([N+](=O)[O-])cc3cccc1c23	i	i	54.7	i	i	i
COc1ccc(C(C(=O)Nc2ccc(F)cc2)N2CCN(c3cccc(C(F)(F)F)n3)CC2)cc1 (stereo not drawn)	nt	i	nt	nt	nt	nt
SMILES	FAS TE block	SENP1 inh	H9c2 protect	hiPSC survival	Arr AP2 block	GRIN3A LBD mod
O=C(Nc1ccc2c(c1)OCO2)c1cccs1	i	i	i	i	i	11
CCOc1ccc(-c2c(C(=O)N/N=C/c3ccc(Cl)cc3)nnn2-c2nonc2N)cc1	i	i	i	i	i	13
CN1CCN(c2ccc3c(c2)OC[C@@H](Cc2ccccc2)NS3(=O)=O)CC1	i	i	nt	i	nt	nt
CC1(C)CC(Cc2ccc(Cl)nc2)N(C(=O)OC(C)(C)C)C1 (stereo not drawn)	i	i	i	i	nt	nt
CCOC(=O)[C@]12CCCC=C1N(CCC1=CCCCC1)C(=O)[C@H](CC(=O)N1CCN(C(=O)C3CC3)CC1)C2	nt	i	nt	nt	nt	nt
Cc1nn(-c2ccccc2)c(Cl)c1/C=N/NS(=O)(=O)c1ccc(Br)cc1	i	i	i	i	i	16.8
COc1ccc(NC(=O)c2cc([N+](=O)[O-])ccc2N2CCCCC2)cc1OC	i	i	i	i	i	i
